Source: ChEMBL document CHEMBL1122815, “Synthesis and hypoglycemic activity of N-alkylated hydrazonopropionic acids” (J Med Chem, 1985)

Key:
Cavia porcellus [1] = experiment: Hypoglycemic activity was given as differences between the mean changes in blood glucose concentration in control group and the treated group after a dose of 25 mg/kg, ip; format: functional; conditions: route intraperitoneal
Procedure, shortened: (§1)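 Guinea pigs fasted from about 20 h before and throughout the study, with free access to water; six animals per dose group. Compound was given ip as a neutral solution, and a parallel control group received physiological NaCl ip. Ear-vein blood (10 μL) was taken before dosing and then hourly to 6 h. Glucose was measured by hexokinase on the hemolysate. The effect was calculated as the % difference of the lowest glucose relative to the initial value. U-test, p ≤ 0.05.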

Cavia porcellus [2] = experiment: Hypoglycemic activity was given as differences between the mean changes in blood glucose concentration in control group and the treated group after a dose of 50 mg/kg, ip; format: functional; conditions: route intraperitoneal; procedure, shortened: as §1
Cavia porcellus [3] = experiment: Hypoglycemic activity at a dose of 20 mg/kg administered intraperitoneally; format: functional; conditions: dose 50 mg/kg; route intraperitoneal; in the assay text read “50 mg/kg” for “20 mg/kg”; procedure, shortened: as §1
[4] = Lethal dose on oral administration to rats was determined; format: toxicity, organism-based; conditions: rat, in vivo

| Structure (SMILES) | Decrease in blood glucose (Cavia porcellus [1]) | further results |
| --- | --- | --- |
| C/C(=N\NCCc1ccccc1)C(=O)O | 40% |  |
| C/C(=N\NC/C=C/c1ccc(Cl)cc1)C(=O)O | 9% |  |
| C/C(=N\NCCCC1CCCC1)C(=O)O | 68% |  |
| C/C(=N\NC/C=C/c1cccc(Cl)c1)C(=O)O | 14% | Decrease in blood glucose (Cavia porcellus [2]): 6% |
| C/C(=N\NCCc1ccc(F)cc1)C(=O)O | 21% |  |
| CCC/C=C/CN/N=C(\C)C(=O)O | 43% |  |
| C/C(=N\NC/C=C/c1ccccc1)C(=O)[O-].[Na+] | 15% |  |
| C/C(=N\NCC(C)Cc1ccccc1)C(=O)O (centres undefined) |  | Decrease in blood glucose (Cavia porcellus [2]): 22% |
| C/C(=N\NCCOc1ccccc1)C(=O)O | 22% |  |
| CC/C=C/CCN/N=C(\C)C(=O)O | 82% |  |
| C/C(=N\NCCCCc1ccccc1)C(=O)[O-].[Na+] | 34% |  |
| C/C(=N\NCCCc1ccccc1)C(=O)[O-].[Na+] |  | Decrease in blood glucose (Cavia porcellus [2]): 23% |
| CCCCCCCCN/N=C(\C)C(=O)O | 69% |  |
| C/C(=N\NC/C=C/c1cccc(C)c1)C(=O)O | 22% |  |
| C/C(=N\NCc1ccccc1)C(=O)O | 7% |  |
| CCCN/N=C(\C)C(=O)O | 24% |  |
| CCCCCCCN/N=C(\C)C(=O)O | 70% |  |
| COc1ccc(CCN/N=C(\C)C(=O)O)cc1 | 7% |  |
| C/C(=N\NCCc1ccc(Cl)cc1)C(=O)O | 11% |  |
| C/C(=N\NCCc1ccc(C)cc1)C(=O)O | 8% |  |
| CCC(C)CCCN/N=C(\C)C(=O)O (centres undefined) | 41% |  |

| Structure (SMILES) | Decrease in blood glucose (Cavia porcellus [1]) | further results |
| --- | --- | --- |
| C/C(=N\NCC/C=C/c1ccccc1)C(=O)O | 15% |  |
| CCCCN/N=C(\C)C(=O)O | 41% |  |
| CCCOCCCCN/N=C(\C)C(=O)O | 22% |  |
| C/C(=C\CN/N=C(\C)C(=O)O)c1ccccc1 | 20% |  |
| C=CCCCCN/N=C(\C)C(=O)[O-].[Na+] | 60% |  |
| COCCCCCCN/N=C(\C)C(=O)O | 22% |  |
| CCCCCCN/N=C(\C)C(=O)O | 72% |  |
| CCCCCN/N=C(\C)C(=O)[O-].[Na+] | 45% |  |
| C/C(=N\NCCc1ccccc1)C(N)=O |  | Decrease in blood glucose (Cavia porcellus [2]): 15% |
| C/C(=N\NCCc1ccccc1C)C(=O)O |  | Decrease in blood glucose (Cavia porcellus [2]): 14% |
| C/C(=N\NCCCC1CCCCC1)C(=O)[O-].[Na+] | 13% |  |
| CCCCCCCCCN/N=C(\C)C(=O)O |  | Decrease in blood glucose (Cavia porcellus [3]): 25% |
| C/C(=N\NCCc1cccc(C(F)(F)F)c1)C(=O)O |  | Decrease in blood glucose (Cavia porcellus [2]): 13% |
| CCOC(=O)/C(C)=N/NCCc1ccccc1 | 14% |  |
| C/C(=N\NC(C)Cc1ccccc1)C(=O)[O-].[Na+] (centres undefined) |  | Decrease in blood glucose (Cavia porcellus [2]): 14% |
| CCCCCC(C)N/N=C(\C)C(=O)O (centres undefined) | 45% |  |
| C/C(=N\NCCC1CCCCC1)C(=O)O | 48% | LD50 [4]: 520 mg/kg |
| C/C(=C/c1ccccc1)CN/N=C(\C)C(=O)O |  | LD50 [4]: 680 mg/kg |
| C/C(=N\NCC(C)c1ccccc1)C(=O)[O-].[Na+] (centres undefined) |  | Decrease in blood glucose (Cavia porcellus [2]): 15% |
| C/C(=N\NCCc1cccc(C)c1)C(=O)[O-].[Na+] | 24% |  |
| N=C(N)NC(=N)NCCc1ccccc1 [PHENFORMIN] | 70% |  |
